Laboratory results taken from ChEMBL document CHEMBL1145949, “Constrained derivatives of stylostatin 1. 1. Synthesis and biological evaluation as potential anticancer agents” (2003).

Experiments:
[1] = Growth inhibition effect against colon LOVO-DOX cells; type: functional, Homo sapiens
In short: (§1)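 SRB colorimetric growth assay. Cells seeded at 5 × 10^3 per well in RPMI, attached 18 h in drug-free medium, then sample added (dissolved in DMSO/H₂O 3:7) for 48-72 h. Fixed with cold 50% TCA, 60 min, 4 °C; stained with 0.4% SRB in 1% acetic acid, 10 min RT; bound dye solubilized in Tris, OD 490 nm. GI50 from 100 × [(T − T0)/(C − T0)] = 50.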

[2] = Growth inhibition effect against colon LOVO cells; type: functional, Homo sapiens; in short: as §1
[3] = Growth inhibition effect against melanoma MEL-28 cells; type: functional, Homo sapiens; in short: as §1
[4] = Growth inhibition effect against prostate tumor DU-145 cells; type: functional, Homo sapiens; in short: as §1
[5] = Growth inhibition effect against ovarian tumor IGROV-ET cells; type: functional, Homo sapiens; in short: as §1
[6] = system: K562; experiment: Growth inhibition effect against leukemia […] cells; type: functional, Homo sapiens; in short: as §1
[7] = Growth inhibition effect against […] HT-29 cells; type: functional, Homo sapiens; in short: as §1
[8] = Growth inhibition effect against prostate tumor LN-caP cells; type: functional, Homo sapiens; in short: as §1
[9] = Growth inhibition effect against prostate tumor IGROV cells; type: functional, Homo sapiens; in short: as §1
[10] = Growth inhibition effect against NSCL A-549 cells; type: functional, Homo sapiens; in short: as §1
[11] = Growth inhibition effect against prostate tumor SKOV-3 cells; type: functional, Homo sapiens, SK-OV-3; in short: as §1
[12] = Growth inhibition effect against pancreas PANC-1 cells; type: functional, Homo sapiens; in short: as §1
[13] = Growth inhibition effect against ovarian tumor SK-BR-3 cells; type: functional, Homo sapiens; in short: as §1

| SMILES | GI50 ([1]; Homo sapiens, LOVO-DOX) [µM] | GI50 ([3]; Homo sapiens, SK-MEL-28) [µM] | GI50 ([5]; Homo sapiens, IGROV-ET) [µM] | GI50 ([6]; Homo sapiens, K562) [µM] | GI50 ([7]; Homo sapiens, HT-29) [µM] | GI50 ([8]; Homo sapiens, LNCaP) [µM] | GI50 ([9]; Homo sapiens, IGROV) [µM] | GI50 ([10]; Homo sapiens, A549) [µM] | GI50 ([12]; Homo sapiens, PANC-1) [µM] | GI50 ([13]; Homo sapiens, SK-BR-3) [µM] | GI50 [2] [µM] | GI50 [4] [µM] | GI50 [11] [µM] | further results |
| --- | --- | --- | --- | --- | --- | --- | --- | --- | --- | --- | --- | --- | --- | --- |
| CC[C@H](C)[C@@H]1NC(=O)[C@H](C)NC(=O)[C@H](CC(C)C)N2C[C@@H](O)[C@@H](O)[C@H](NC(=O)[C@H](CC(N)=O)NC(=O)[C@H](Cc3ccccc3)NC(=O)[C@@H]3CCCN3C1=O)C2=O | 8.84 | 6.69 | 4.97 | 3.59 | 9.31 | 3.49 | 3.33 | 5.2 | 5.1 | 3.86 |  |  |  | GI50 ([2]; Homo sapiens, LoVo): 8.83 µM; GI50 ([4]; Homo sapiens, DU-145): 10.6 µM; GI50 ([11]; Homo sapiens, SK-OV-3): 4.99 µM |
| CC[C@H](C)[C@@H]1NC(=O)[C@H](C)NC(=O)[C@H](CC(C)C)NC(=O)[C@H](CO)NC(=O)[C@H](CC(N)=O)NC(=O)[C@H](Cc2ccccc2)NC(=O)[C@@H]2CCCN2C1=O (stereo in doubt) [STYLOSTATIN 1] | 6.77 | 3.06 | 3.3 | 1.94 | 6.85 | 2.6 | 2.58 | 3.46 | 5.03 | 4.39 | 4.55 | 3.55 | 304 |  |
| CC[C@H](C)[C@@H]1NC(=O)[C@H](C)NC(=O)[C@H](CC(C)C)NC(=O)[C@H](CO)NC(=O)[C@H](CC(N)=O)NC(=O)[C@H](Cc2ccccc2)NC(=O)[C@@H]2CCCN2C1=O (stereo in doubt; 2) [STYLOSTATIN 1] |  |  |  |  |  |  |  |  |  |  | 11.5 | 8.44 | 3.77 | GI50 [1]: 8.52 µM; GI50 [3]: 4.64 µM; GI50 [5]: 4.29 µM; GI50 [6]: 3.42 µM; GI50 [7]: 7.13 µM; GI50 [8]: 2.44 µM; GI50 [9]: 3.35 µM; GI50 [10]: 4.28 µM; GI50 [12]: 4.97 µM; GI50 [13]: 4.16 µM |
